Reference: ChEMBL document CHEMBL1131317, “Antitumor agents. 181. Synthesis and biological evaluation of 6,7,2',3',4'-substituted-1,2,3,4-tetrahydro-2-phenyl-4-quinolones as a new class of antimitotic antitumor agents” (J Med Chem, 1998)
Values after ≈ are worked out from the molar mass of the structure shown.

Key:
Tubulin = Tubulin (Bos taurus, UniProt Q6B856+Q862L2+Q862F3); assay: Inhibition of bovine brain tubulin polymerization (ITP).
A549 = assay: Cytotoxicity against human lung carcinoma cells (A-549) using SRB assay.; type: functional; conditions: read-out: ED50 (the source's name)
How it was run: (§1)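 Cells grown at 37 °C in RPMI-1640 with 10% FBS and 100 µg/mL kanamycin, humidified 5% CO2. Seeding density set per line so control A562 reads 1-2.5. Drug given from DMSO stocks, final DMSO ≤2% (v/v), for 3 days. SRB stain, absorbance at 562 nm. […] Triplicates.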

HCT-8 = assay: Cytotoxicity against human ileocecal carcinoma cells (HCT-8) using SRB assay.; type: functional; conditions: read-out: ED50 (the source's name); how it was run: as §1
MCF7 = assay: Cytotoxicity against human breast cancer cells (MCF-7) using SRB assay.; type: functional; conditions: read-out: ED50 (the source's name); how it was run: as §1
CAKI-1 = assay: Cytotoxicity against human renal cancer cells (CAKI-1) using SRB assay.; type: functional; conditions: read-out: ED50 (the source's name); how it was run: as §1
KB = assay: Cytotoxicity against human epidermoid carcinoma of the nasopharyngeal cells (KB) using SRB assay.; type: functional; conditions: read-out: ED50 (the source's name); how it was run: as §1
SK-MEL-2 = assay: The compound was tested for the cytotoxicity for the cell lines of human melanoma cancer (SKMEL-2) using SRB assay.; type: functional; conditions: read-out: ED50 (the source's name); how it was run: as §1
Tubulin (Bos taurus) [1] = molecular target: T1, Tubulin (Bos taurus) (UniProt Q6B856+Q862L2+Q862F3); assay: % inhibition of [3H]colchicine binding to bovine brain tubulin at a concentration of 5 uM
How it was run: (§2)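 [3H]colchicine at 5 µM incubated with 1 µM tubulin. Inhibitor present at the stated concentration (5 or 1 µM). Result given as % inhibition of colchicine binding ± SD.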

Tubulin (Bos taurus) [2] = molecular target: T1, Tubulin (Bos taurus); assay: The compound was tested for the % inhibition of [3H]colchicine binding to bovine brain tubulin at a concentration of 1 uM; how it was run: as §2

Row | SMILES | IC50 (Tubulin) [nM] | inhibition (Tubulin (Bos taurus) [1]) [%] | inhibition (Tubulin (Bos taurus) [2]) [%] | EC50 (A549) [µg/mL] | EC50 (HCT-8) [µg/mL] | EC50 (MCF7) [µg/mL] | EC50 (CAKI-1) [µg/mL] | EC50 (KB) [µg/mL] | EC50 (SK-MEL-2) [µg/mL]
1 | COc1cccc([C@H]2C/C(=N\NC(=O)C(=O)NC(C)c3ccccc3)c3ccccc3N2)c1 (some centres not stated) | > 40000 |  |  | > 25 | > 25 | > 25 | > 25 | > 25 | 
2 | CC(NC(=O)C(=O)N/N=C1\C[C@H](c2ccccc2F)Nc2cc3c(cc21)OCO3)c1ccccc1 (some centres not stated) | > 40000 |  |  | 9 (≈ 19 µM) | 9 (≈ 19 µM) | 25 (≈ 52.7 µM) | 18 (≈ 37.9 µM) | 10 (≈ 21.1 µM) | 
3 | COc1cccc([C@@H]2C/C(=N\NC(=O)C(=O)NC(C)c3ccccc3)c3ccccc3N2)c1 (some centres not stated) | > 40000 |  |  | 8 (≈ 18.1 µM) | 3.8 (≈ 8.59 µM) | 8 (≈ 18.1 µM) | 25 (≈ 56.5 µM) | 8 (≈ 18.1 µM) | 
4 | COc1cccc(-c2cc(O)c3ccccc3n2)c1 | 1500 |  |  |  |  |  |  |  | 
5 | COc1ccc(C2CC(=O)c3ccccc3N2)cc1 (configuration not stated) | > 40000 |  |  | > 25 | > 25 | > 25 |  | > 25 | 
6 | COc1ccccc1C1CC(=O)c2ccccc2N1 (configuration not stated) | > 40000 |  |  | 6 (≈ 23.7 µM) | 6 (≈ 23.7 µM) | 6.5 (≈ 25.7 µM) | 25 (≈ 98.7 µM) | 1.8 (≈ 7.11 µM) | 12.5 (≈ 49.3 µM)
7 | O=C1CC(c2cccc(Cl)c2)Nc2ccc(N3CCCC3)cc21 (configuration not stated) | 760 | 89 | 63 | 0.09 (≈ 0.275 µM) | 0.09 (≈ 0.275 µM) | 0.31 (≈ 0.949 µM) | 0.95 (≈ 2.91 µM) | 0.05 (≈ 0.153 µM) | 0.08 (≈ 0.245 µM)
8 | COc1cccc(-c2cc(O)c3cccnc3n2)c1 | 790 | 24 |  |  |  |  |  |  | 
9 | CC(NC(=O)C(=O)N/N=C1\C[C@@H](c2ccccc2F)Nc2cc3c(cc21)OCO3)c1ccccc1 (some centres not stated) | > 40000 |  |  | 13 (≈ 27.4 µM) | 2.1 (≈ 4.43 µM) | 8.5 (≈ 17.9 µM) | > 25 | 18 (≈ 37.9 µM) | 
10 | COc1cc2c(c(OC)c1OC)-c1ccc(OC)c(=O)cc1[C@@H](NC(C)=O)CC2 [COLCHICINE] |  |  |  | 0.002 (≈ 0.00501 µM) | 0.016 (≈ 0.0401 µM) | > 0.4 | 0.4 (≈ 1 µM) | 0.002 (≈ 0.00501 µM) | 0.008 (≈ 0.02 µM)
11 | O=C1CC(c2ccccc2)Nc2ccccc21 (configuration not stated) [Aza-flavanone] | 2700 |  |  | 0.013 (≈ 0.0582 µM) | 0.013 (≈ 0.0582 µM) | 0.13 (≈ 0.582 µM) | 0.013 (≈ 0.0582 µM) | 0.07 (≈ 0.314 µM) | 0.13 (≈ 0.582 µM)
12 | COc1cccc(-c2cc(O)c3cc(N4CCCC4)ccc3n2)c1 | 490 | 91 | 65 |  |  |  |  |  | 

Now from value to compound, other results behind:

Row | IC50 (Tubulin) [nM] | inhibition (Tubulin (Bos taurus) [1]) [%] | inhibition (Tubulin (Bos taurus) [2]) [%] | SMILES | EC50 (A549) [µg/mL] | EC50 (HCT-8) [µg/mL] | EC50 (MCF7) [µg/mL] | EC50 (CAKI-1) [µg/mL] | EC50 (KB) [µg/mL] | EC50 (SK-MEL-2) [µg/mL]
13 | > 40000 |  |  | COc1cccc([C@@H]2C/C(=N\NC(=O)C(=O)NC(C)c3ccccc3)c3cc4c(cc3N2)OCO4)c1 (some centres not stated) | 2.4 (≈ 4.93 µM) | 1 (≈ 2.06 µM) | 3 (≈ 6.17 µM) | 12.5 (≈ 25.7 µM) | 1.8 (≈ 3.7 µM) | 
14 | 3300 |  |  | COc1cccc(C2CC(=O)c3ccccc3N2)c1 (configuration not stated) | 0.23 (≈ 0.908 µM) | 0.12 (≈ 0.474 µM) | 0.32 (≈ 1.26 µM) | 0.32 (≈ 1.26 µM) | 0.11 (≈ 0.434 µM) | 0.2 (≈ 0.79 µM)
15 | 690 | 67 |  | COc1cccc([C@@H]2CC(=O)c3cc4c(cc3N2)OCO4)c1 | 0.03 (≈ 0.101 µM) | 0.02 (≈ 0.0673 µM) | 0.03 (≈ 0.101 µM) | 0.25 (≈ 0.841 µM) | 0.02 (≈ 0.0673 µM) | 
16 | 2000 |  |  | O=C1CC(c2ccc(F)cc2)Nc2cc3c(cc21)OCO3 (configuration not stated) | 1 (≈ 3.51 µM) | 0.4 (≈ 1.4 µM) | 0.4 (≈ 1.4 µM) | 0.8 (≈ 2.8 µM) | 0.3 (≈ 1.05 µM) | 0.2 (≈ 0.701 µM)
17 | 660 | 91 | 63 | COc1cccc(C2CC(=O)c3cc(N4CCCC4)ccc3N2)c1 (configuration not stated) | 0.01 (≈ 0.031 µM) | 0.016 (≈ 0.0496 µM) | 0.11 (≈ 0.341 µM) | 0.008 (≈ 0.0248 µM) | 0.008 (≈ 0.0248 µM) | 0.016 (≈ 0.0496 µM)
18 | 750 | 75 |  | O=C1CC(c2cccc(F)c2)Nc2cc3c(cc21)OCO3 (configuration not stated) | 0.012 (≈ 0.0421 µM) | 0.016 (≈ 0.0561 µM) | 0.032 (≈ 0.112 µM) | 0.016 (≈ 0.0561 µM) | 0.012 (≈ 0.0421 µM) | 0.016 (≈ 0.0561 µM)
19 | 12000 |  |  | O=C1C[C@H](c2ccccc2F)Nc2cc3c(cc21)OCO3 | 0.6 (≈ 2.1 µM) | 0.5 (≈ 1.75 µM) | 0.85 (≈ 2.98 µM) | 1.25 (≈ 4.38 µM) | 0.43 (≈ 1.51 µM) | 
20 | 7200 |  |  | COc1cccc([C@H]2CC(=O)c3ccccc3N2)c1 | 0.5 (≈ 1.97 µM) | 0.5 (≈ 1.97 µM) | 0.6 (≈ 2.37 µM) | 3.8 (≈ 15 µM) | 0.5 (≈ 1.97 µM) | 
21 | > 40000 |  |  | COc1cccc([C@H]2C/C(=N\NC(=O)C(=O)NC(C)c3ccccc3)c3cc4c(cc3N2)OCO4)c1 (some centres not stated) | 11.5 (≈ 23.6 µM) | 1.5 (≈ 3.08 µM) | 6.3 (≈ 12.9 µM) | > 25 | 12 (≈ 24.7 µM) | 
22 | 1100 |  |  | O=C1CC(c2ccccc2F)Nc2cc3c(cc21)OCO3 (configuration not stated) | 0.08 (≈ 0.28 µM) | 0.13 (≈ 0.456 µM) | 0.06 (≈ 0.21 µM) | 1 (≈ 3.51 µM) | 0.06 (≈ 0.21 µM) | 0.125 (≈ 0.438 µM)
23 | 2300 |  |  | COc1cccc([C@H]2CC(=O)c3cc4c(cc3N2)OCO4)c1 | 0.09 (≈ 0.303 µM) | 0.08 (≈ 0.269 µM) | 0.12 (≈ 0.404 µM) | 0.25 (≈ 0.841 µM) | 0.07 (≈ 0.235 µM) | 
24 | 740 | 33 |  | COc1cccc(-c2cc(O)c3cc4c(cc3n2)OCO4)c1 |  |  |  |  |  | 
25 | 1200 |  |  | COc1cccc([C@@H]2CC(=O)c3ccccc3N2)c1 | 0.15 (≈ 0.592 µM) | 0.09 (≈ 0.355 µM) | 0.3 (≈ 1.18 µM) | 0.15 (≈ 0.592 µM) | 0.12 (≈ 0.474 µM) | 
26 | 560 | 51 |  | O=C1C[C@@H](c2ccccc2F)Nc2cc3c(cc21)OCO3 | 0.18 (≈ 0.631 µM) | 0.09 (≈ 0.315 µM) | 0.1 (≈ 0.351 µM) | 1 (≈ 3.51 µM) | 0.08 (≈ 0.28 µM) | 
27 | 820 | 60 |  | COc1cccc(C2CC(=O)c3cc4c(cc3N2)OCO4)c1 (configuration not stated) | 0.04 (≈ 0.135 µM) | 0.04 (≈ 0.135 µM) | 0.04 (≈ 0.135 µM) | 0.06 (≈ 0.202 µM) | 0.02 (≈ 0.0673 µM) | 0.06 (≈ 0.202 µM)
